# A1 apoptosis 2: A1 inhibitors via caspase activation, primary screen, cell-based, luminescence, HTS, two replicates | MEF A1-2A-BIM cells, caspase-Glo luminescence, 3 h; percent of clofoctol response, DMSO zero | caspase activation, % (no concentration beside the values) | 24,000 tested, under 10 active | AID 2465, 2010; in the data active = caspase activation above about 5.9%
#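 System: mouse embryonic fibroblasts co-expressing A1 and BIM (A1-2A-BIM), primed for A1 dependence; amount: 2500 cells/well; doses: 50 nL pinned compound; schedule: cells settled overnight, compound exposure 3 h at 37 °C, 5% CO2; detection: Caspase-Glo 3/7 luminescence, 1 h at room temperature; read-out: Caspase-3/7 activation, seen as rise in luminescence signal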
# INS-1E rescue: protection of INS-1E cells from cytokine death, primary screen, ATP luminescence, single point; INS-1E cytokine-induced death, 48 h; normalised: neutral wells 0, positive control 100; protection from cytokine-induced ATP loss, % at 10 µM; actives 0.1% (n = 20,000); AID 488910, 2010;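 active = mean replicate protection from cytokine-induced ATP loss at least 50% and at least 75% of replicates each reaching 50%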
#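 Assay system – rat INS-1E insulinoma cell line · Quantity – 8000 cells per well · Buffer or medium – RPMI without phenol red, 5% FBS · Schedule – 48 h co-treatment, 10 min post-lysis read · Technique – luminescent ATP assay (CellTiter-Glo)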
# T cruzi HTS: inhibitors of intracellular Trypanosoma cruzi, primary screen, cell-based, plate reader, single point, set 2; intracellular Trypanosoma cruzi in host cells; activity score (inhibition), % at 5.01 µM; actives 4.9% (n = 22,000); in the data active = activity score above about 55%;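 also: parasites and compound incubated about four days before reading; 0% = median of neutral control wells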
# * marks the source's active call; other numbers are inactive results; ? = inconclusive; · = not tested or not shown. Shown is part of a subset that was picked to be rich in hits.
SMILES,A1 apoptosis 2,INS-1E rescue,T cruzi HTS
C=CCNC(=O)[C@@H]1[C@H]2C(=O)O[C@H](c3ccccc3)[C@H](c3ccccc3)N2[C@H](c2ccc(OCCO)cc2)[C@@]12C(=O)Nc1ccc(C#CC3(O)CCCCCC3)cc12,0,·,·
C[C@@H]1CN([C@H](C)CO)C(=O)c2cc(NC(=O)Cc3cn(C)c4ccccc34)ccc2O[C@@H]1CN(C)Cc1ccccc1,·,3,17
C[C@@H]1CN([C@H](C)CO)C(=O)Cc2cc(NC(=O)Nc3cccc4ccccc34)ccc2O[C@@H]1CN(C)Cc1ccccc1,2,-19,68*
O=C(CCCCCCC(=O)Nc1ccccc1O)N/N=C/c1ccc(Br)s1,0,-5,-2
C[C@@H]1CN([C@@H](C)CO)C(=O)Cc2cc(NC(=O)Nc3ccc(C(F)(F)F)cc3)ccc2O[C@@H]1CN(C)S(=O)(=O)c1ccc(Cl)cc1,·,-23,81*
O=C(N/N=C/c1cc(Br)cc([N+](=O)[O-])c1O)c1ccccn1,-3,8,4
COc1cccc(S(=O)(=O)N(C)C[C@@H]2Oc3ncc(C#Cc4ccccc4)cc3C(=O)N([C@H](C)CO)C[C@@H]2C)c1,-1,·,62*
C[C@@H]1CN([C@H](C)CO)C(=O)Cc2cc(NC(=O)C3CC3)ccc2O[C@H]1CN(C)Cc1ccc(C(=O)Nc2ccccc2N)cc1,·,-2,19
COc1ccc(/C=N/NC(=O)CCCCCC(=O)O)c(O)c1,0,3,-10
C[C@@H]1CN([C@@H](C)CO)C(=O)Cc2cc(NC(=O)C3CC3)ccc2O[C@@H]1CN(C)Cc1ccc(C(F)(F)F)cc1,0,-4,-13
O=C(NO)c1ccc(C(=O)N/N=C/c2ccc(Br)o2)cc1,1,8,-17
C[C@H](CO)N1C[C@H](C)[C@H](CN(C)Cc2ccc(C(=O)Nc3ccccc3N)cc2)Oc2ccc(N(C)C)cc2C1=O,0,40,39
C[C@@H]1CN([C@@H](C)CO)C(=O)Cc2cc(NC(=O)Nc3ccccc3)ccc2O[C@@H]1CN(C)Cc1ccc(Oc2ccccc2)cc1,·,-74,81*
C[C@H](CO)N1C[C@H](C)[C@H](CN(C)C(=O)Nc2ccc3c(c2)OCO3)Oc2ncc(C#CC(C)(C)O)cc2C1=O,·,-11,-12
COc1ccc(/C=N/NC(=O)CCCCCCC(=O)Nc2ccccc2O)c(O)c1,·,-6,26
C[C@@H]1CN([C@@H](C)CO)C(=O)c2cc(NS(=O)(=O)c3ccc(F)cc3)ccc2O[C@@H]1CN(C)Cc1ccc(C(F)(F)F)cc1,-1,-31,?
C[C@@H]1CN([C@@H](C)CO)C(=O)Cc2cc(NC(=O)NC3CCCCC3)ccc2O[C@@H]1CN(C)Cc1ccc(Oc2ccccc2)cc1,·,-17,53
C[C@@H]1CN([C@H](C)CO)C(=O)c2cccc(NC(=O)Nc3ccc4c(c3)OCO4)c2O[C@@H]1CN(C)Cc1ccc(Oc2ccccc2)cc1,·,-9,4
C[C@H]1CN([C@@H](C)CO)C(=O)Cc2cc(NC(=O)Nc3ccc(F)cc3)ccc2O[C@H]1CN(C)Cc1ccc(C(F)(F)F)cc1,·,-52,46
C[C@H](CO)N1C[C@H](C)[C@H](CN(C)Cc2ccc(Cl)c(Cl)c2)Oc2c(NC(=O)CCCCCC(=O)Nc3ccccc3N)cccc2C1=O,-1,15,66*
C[C@H](CO)N1C[C@H](C)[C@H](CN(C)S(=O)(=O)c2ccccc2)Oc2ncc(-c3cc4ccccc4o3)cc2C1=O,0,·,62*
CCn1c2ccccc2c2cc(/C=N/NC(=O)CCCCCCC(=O)OC)ccc21,·,18,31
COC(=O)CCCCCCC(=O)N/N=C/c1nc[nH]c1C,1,11,-9
C[C@H](CO)N1C[C@H](C)[C@@H](CN(C)Cc2ccc(C(=O)Nc3ccccc3N)cc2)Oc2ccc(NC(=O)Nc3ccc(F)cc3)cc2C1=O,·,-8,26
C[C@H]1CN([C@@H](C)CO)C(=O)Cc2cc(NC(=O)CCC(F)(F)F)ccc2O[C@@H]1CN(C)Cc1ccc(-c2ccccc2)cc1,·,-53,60*
C[C@H](CO)N1C[C@H](C)[C@H](CN(C)S(=O)(=O)c2cccs2)Oc2c(NC(=O)Nc3ccc(C(F)(F)F)cc3)cccc2C1=O,0,-102,84*
C[C@H](CO)N1C[C@H](C)[C@@H](CN(C)Cc2ccc3c(c2)OCO3)Oc2c(NC(=O)Nc3ccc(F)cc3)cccc2C1=O,0,-8,60*
CN1C(=O)N[C@@H]2c3ccccc3O[C@@]1(C)[C@@H]2CO[Si](C)(C)C(C)(C)C,-1,·,·

# Compound activity deposited in PubChem BioAssay by Broad Institute.
